Measured values published in ChEMBL document CHEMBL1141657, “Synthesis, structure elucidation and identification of antitumoural properties of novel fused 1,2,4-triazine aryl derivatives” (Eur J Med Chem, 2008).

How the values were obtained:
[1] = Cytotoxicity against HSF cells assessed as cell viability at 1 uM after 24 hrs by MTT assay relative to control; type: cell-based; conditions: human, read-out: Activity
How it was run: (§1)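 Normal human skin fibroblasts (HSF, primary line) were exposed to DMSO-dissolved compound for 24 h. Viability was read by MTT tetrazolium reduction and expressed against untreated control set at 100%.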

[2] = Cytotoxicity against HSF cells assessed as cell viability at 50 uM after 24 hrs by MTT assay relative to control; type: cell-based; conditions: human, read-out: Activity; how it was run: as §1
[3] = Cytotoxicity against HSF cells assessed as cell viability at 100 uM after 24 hrs by MTT assay relative to control; type: cell-based; conditions: human, read-out: Activity; how it was run: as §1
[4] = test system: Jurkat; assay: Cytotoxicity against human Jurkat cells assessed as cell viability at 1 uM after 24 hrs by MTT assay relative to control; type: functional; conditions: read-out: Activity
How it was run: (§2)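 Jurkat T-cell leukaemia line grown in RPMI 1640 with 10% FBS, 2 mM L-glutamine and gentamycin at 37 °C, 5% CO2, kept in log phase. Compounds were dissolved in DMSO and applied for 24 h. Cells were washed in HEPES-buffered medium (pH 7.4) and given MTT at 0.5 mg/mL for 45 min at 37 °C. Formazan was dissolved in DMSO and read at 570 nm. Viability is % of control, from three independent measurements.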

[5] = test system: Jurkat; assay: Cytotoxicity against human Jurkat cells assessed as cell viability at 50 uM after 24 hrs by MTT assay relative to control; type: functional; conditions: read-out: Activity; how it was run: as §2
[6] = test system: Jurkat; assay: Cytotoxicity against human Jurkat cells assessed as cell viability at 100 uM after 24 hrs by MTT assay relative to control; type: functional; conditions: read-out: Activity; how it was run: as §2
[7] = Growth inhibition of HSF cells assessed as BrdU incorporation at 31.2 uM after 72 hrs by spectrophotometry; type: cell-based; conditions: human, read-out: GI
[8] = test system: Vero; assay: Growth inhibition of african green monkey Vero cells assessed as BrdU incorporation at 31.2 uM after 72 hrs by spectrophotometry; type: cell-based; conditions: chlorocebus sabaeus
[9] = Growth inhibition of human LS180 cells assessed as BrdU incorporation at 31.2 uM after 72 hrs by spectrophotometry; type: functional; conditions: LS180, 72 h, read-out: GI
[10] = test system: SiHa; assay: Growth inhibition of human SiHa cells assessed as BrdU incorporation at 31.2 uM after 72 hrs by spectrophotometry; type: functional; conditions: read-out: GI
[11] = test system: T47D; assay: Growth inhibition of human T47D cells assessed as BrdU incorporation at 31.2 uM after 72 hrs by spectrophotometry; type: functional; conditions: read-out: GI
[12] = Growth inhibition of HSF cells assessed as BrdU incorporation at 155.9 uM after 72 hrs by spectrophotometry; type: cell-based; conditions: human, read-out: GI
[13] = Growth inhibition of african green monkey Vero cells assessed as BrdU incorporation at 155.9 uM after 72 hrs by spectrophotometry; type: cell-based; conditions: chlorocebus sabaeus, read-out: GI
[14] = Growth inhibition of human LS180 cells assessed as BrdU incorporation at 155.9 uM after 72 hrs by spectrophotometry; type: functional; conditions: LS180, 72 h, read-out: GI
[15] = test system: SiHa; assay: Growth inhibition of human SiHa cells assessed as BrdU incorporation at 155.9 uM after 72 hrs by spectrophotometry; type: functional; conditions: read-out: GI
[16] = test system: T47D; assay: Growth inhibition of human T47D cells assessed as BrdU incorporation at 155.9 uM after 72 hrs by spectrophotometry; type: functional; conditions: read-out: GI
[17] = Growth inhibition of HSF cells assessed as BrdU incorporation at 33.1 uM after 72 hrs by spectrophotometry; type: cell-based; conditions: human, read-out: GI
How it was run: (§3)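 Cells were seeded at 10⁴ cells/mL and preincubated. Compounds were dissolved in DMSO and added at two fixed concentrations, then incubated for 72 h. End-point was BrdU labelling with ELISA detection, read spectrophotometrically. Result is % growth inhibition versus untreated controls. Triplicates.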

[18] = test system: Vero; assay: Growth inhibition of african green monkey Vero cells assessed as BrdU incorporation at 33.1 uM after 72 hrs by spectrophotometry; type: cell-based; conditions: chlorocebus sabaeus; how it was run: as §3
[19] = Growth inhibition of human LS180 cells assessed as BrdU incorporation at 33.1 uM after 72 hrs by spectrophotometry; type: functional; conditions: LS180, 72 h, read-out: GI; how it was run: as §3
[20] = test system: SiHa; assay: Growth inhibition of human SiHa cells assessed as BrdU incorporation at 33.1 uM after 72 hrs by spectrophotometry; type: functional; conditions: read-out: GI; how it was run: as §3
[21] = test system: T47D; assay: Growth inhibition of human T47D cells assessed as BrdU incorporation at 33.1 uM after 72 hrs by spectrophotometry; type: functional; conditions: read-out: GI
How it was run: (§4)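 Each cell line was seeded at 10⁴ cells per mL and preincubated. Test agents were dissolved in DMSO, added at two examined concentrations (10 and 50 per mL by mass), and incubated for 72 h. The end-point was BrdU labeling and detection kit III read on an ELISA reader. Percent growth inhibition was calculated against untreated controls, in triplicate.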

[22] = Growth inhibition of HSF cells assessed as BrdU incorporation at 165.4 uM after 72 hrs by spectrophotometry; type: cell-based; conditions: human, read-out: GI; how it was run: as §3
[23] = Growth inhibition of african green monkey Vero cells assessed as BrdU incorporation at 165.4 uM after 72 hrs by spectrophotometry; type: cell-based; conditions: chlorocebus sabaeus, read-out: GI; how it was run: as §3
[24] = Growth inhibition of human LS180 cells assessed as BrdU incorporation at 165.4 uM after 72 hrs by spectrophotometry; type: functional; conditions: LS180, 72 h, read-out: GI; how it was run: as §3
[25] = test system: SiHa; assay: Growth inhibition of human SiHa cells assessed as BrdU incorporation at 165.4 uM after 72 hrs by spectrophotometry; type: functional; conditions: read-out: GI; how it was run: as §3
[26] = test system: T47D; assay: Growth inhibition of human T47D cells assessed as BrdU incorporation at 165.4 uM after 72 hrs by spectrophotometry; type: functional; conditions: read-out: GI; how it was run: as §4

| SMILES | viability at 24 h, 1 µM [1] | viability at 24 h, 50 µM [2] | viability at 24 h, 100 µM [3] | viability at 1 µM [4] | viability at 50 µM [5] | viability at 100 µM [6] | other results |
| --- | --- | --- | --- | --- | --- | --- | --- |
| CCOC(=O)c1nnc2n(c1=O)CCN2c1ccc(C)cc1 | 91% | 87% | 82% | 83% | 89% | 93% |  |
| CCOC(=O)c1nnc2n(c1=O)CCN2c1ccccc1 | 91.6% | 98.1% | 77.1% | 82% | 103% | 105% |  |
| CCOC(=O)c1nnc2n(c1=O)CCN2c1cccc(Cl)c1 | 104% | 103% | 98% | 114% | 111% | 107% | inhibition at 72 h, 31.2 µM [7]: 16%; growth inhibition (GI) [8]: 20%; inhibition of growth at 31.2 µM [9]: 30%; inhibition of growth at 31.2 µM [10]: 41%; inhibition of growth at 31.2 µM [11]: 26%; inhibition at 72 h, 155.9 µM [12]: 17%; inhibition at 72 h, 155.9 µM [13]: 25%; inhibition of growth at 155.9 µM [14]: 35%; inhibition of growth at 155.9 µM [15]: 52%; inhibition of growth at 155.9 µM [16]: 41% |
| COc1ccc(N2CCn3c2nnc(C(=O)NN)c3=O)cc1 | 98% | 102% | 100% | 97% | 97% | 100% | inhibition at 72 h, 33.1 µM [17]: 0%; growth inhibition (GI) [18]: 0%; inhibition of growth at 33.1 µM [19]: 1%; inhibition of growth at 33.1 µM [20]: 19%; inhibition of growth at 33.1 µM [21]: 1%; inhibition at 72 h, 165.4 µM [22]: 0%; inhibition at 72 h, 165.4 µM [23]: 0%; inhibition of growth at 165.4 µM [24]: 1%; inhibition of growth at 165.4 µM [25]: 18%; inhibition of growth at 165.4 µM [26]: 0% |
